In ChEMBL document CHEMBL1139509, “Design, synthesis, and antipicornavirus activity of 1-[5-(4-arylphenoxy)alkyl]-3-pyridin-4-ylimidazolidin-2-one derivatives” (J Med Chem, 2005):

What was measured:
[1] = tested on: Enterovirus; test: In vitro inhibitory concentration against human enterovirus EV71-2231 strain; assay type: functional, organism-based, Enterovirus A71
Summary of the method: (§1)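 CPE-inhibition (neutralization) assay on RD cells seeded at 3 × 10⁵ cells/mL in DMEM/10% FBS and grown 24-30 h to about 90% confluency. Virus (100 TCID50) was mixed with graded compound concentrations and adsorbed 1 h at 37 °C. Cells were overlaid with DMEM, 5% FBS and 2% DMSO, incubated 64 h at 37 °C, then glutaraldehyde-fixed and crystal violet-stained, with A570 read-out. IC50 is 50% CPE reduction versus virus control. Triplicate, at least twice.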

[2] = tested on: Enterovirus; test: In vitro inhibitory concentration against human enterovirus EV71-4643 strain; assay type: functional, organism-based, Enterovirus A71; summary of the method: as §1
[3] = Cytotoxicity against human rhabdomyosarcoma cells; assay type: cell-based
Summary of the method: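 RD (rhabdomyosarcoma) cells were exposed to test compounds at various concentrations for 96 h at 37 °C. Viable cells were counted by trypan blue staining. CC50 is the concentration that reduces viability to 50% of the untreated control culture. Triplicate, run at least twice.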

[4] = tested on: Coxsackievirus; test: Inhibitory concentration against Coxsackievirus A10; assay type: functional, organism-based, Viruses; summary of the method: as §1
[5] = tested on: Enterovirus; test: Inhibitory concentration against human enterovirus EV68; assay type: functional, organism-based, Viruses
[6] = Inhibitory concentration against Echovirus 9; assay type: functional, Viruses; summary of the method: as §1
[7] = Inhibitory concentration against Echovirus 29; assay type: functional, Viruses; summary of the method: as §1
[8] = tested on: Coxsackievirus; test: Inhibitory concentration against Coxsackievirus A9; assay type: functional, organism-based, Viruses; summary of the method: as §1
[9] = tested on: Coxsackievirus; test: Inhibitory concentration against Coxsackievirus B1; assay type: functional, organism-based, Viruses; summary of the method: as §1
[10] = tested on: Coxsackievirus; test: Inhibitory concentration against Coxsackievirus B2; assay type: functional, organism-based, Viruses; summary of the method: as §1
[11] = tested on: Coxsackievirus; test: Inhibitory concentration against Coxsackievirus B3; assay type: functional, organism-based, Viruses; summary of the method: as §1
[12] = tested on: Coxsackievirus; test: Inhibitory concentration against Coxsackievirus B5; assay type: functional, organism-based, Viruses; summary of the method: as §1
[13] = tested on: Coxsackievirus; test: Inhibitory concentration against Coxsackievirus B6; assay type: functional, organism-based, Viruses; summary of the method: as §1
[14] = tested on: Coxsackievirus; test: Inhibitory concentration against Coxsackievirus A16; assay type: functional, organism-based, Viruses; summary of the method: as §1
[15] = tested on: Coxsackievirus; test: Inhibitory concentration against Coxsackievirus A24; assay type: functional, organism-based, Viruses; summary of the method: as §1
[16] = tested on: rhinovirus A2; test: Inhibitory concentration against Human rhinovirus 2; assay type: functional, organism-based, human rhinovirus type 2; conditions: Rhinovirus A; summary of the method: as §1
[17] = Inhibitory concentration against Human rhinovirus 14; assay type: functional, human rhinovirus type 14; summary of the method: as §1
[18] = tested on: Enterovirus; test: Inhibitory concentration against Human Enterovirus 71; assay type: functional, organism-based, Viruses; summary of the method: as §1
[19] = tested on: Enterovirus; test: Inhibitory concentration against human enterovirus EV71 (1743) genotype B; assay type: functional, organism-based, Viruses; summary of the method: as §1
[20] = tested on: Enterovirus; test: Inhibitory concentration against human enterovirus EV71 (2086) genotype C; assay type: functional, organism-based, Viruses; summary of the method: as §1
[21] = tested on: Enterovirus; test: Inhibitory concentration against human enterovirus EV71 (2231) genotype C; assay type: functional, organism-based, Viruses; summary of the method: as §1
[22] = tested on: Enterovirus; test: Inhibitory concentration against human enterovirus EV71 (4643) genotype C; assay type: functional, organism-based, Viruses; summary of the method: as §1
[23] = tested on: Enterovirus; test: Inhibitory concentration against human enterovirus EV71 (BrCr) genotype A; assay type: functional, organism-based, Viruses; summary of the method: as §1
[24] = In vitro inhibitory concentration against Echovirus 6; assay type: functional, Viruses
[25] = tested on: Enterovirus; test: In vitro inhibitory concentration against human enterovirus EV71; assay type: functional, organism-based, Viruses; summary of the method: as §1
[26] = In vitro inhibitory concentration against Coxsackievirus B4; assay type: functional, Viruses; summary of the method: as §1
[27] = tested on: Coxsackievirus; test: Inhibitory concentration against Coxsackievirus B4; assay type: functional, organism-based, Viruses; summary of the method: as §1
[28] = tested on: Enterovirus; test: Ratio of CC50 to that of IC50 against human enterovirus EV71-2231 strain; assay type: functional, Enterovirus A71
[29] = tested on: Enterovirus; test: Ratio of CC50 to that of IC50 against human enterovirus EV71-4643 strain; assay type: functional, Enterovirus A71

CCCC(CCOc1ccc(-c2ccc(Cl)cc2)cc1)CCN1CCN(c2ccncc2)C1=O (stereo not drawn)
IC50 [1]: > 25000 nM | IC50 [2]: 960 nM | CC50 [3]: > 25000 nM

CC(C)(CCCN1CCN(c2ccncc2)C1=O)COc1ccc(-c2ccc(Cl)cc2)cc1
IC50 [1]: > 25000 nM | IC50 [2]: 130 nM | CC50 [3]: > 25000 nM

CC(CCCCOc1ccc(-c2ccc(Cl)cc2)cc1)N1CCN(c2ccncc2)C1=O (stereo not drawn)
IC50 [1]: 230 nM | IC50 [2]: 36 nM | CC50 [3]: 12500 nM

O=C1N(CCCCCOc2ccc(-c3ccc(Cl)cc3)cc2)CCN1c1ccncc1
IC50 [4]: > 12500 nM | IC50 [5]: > 12500 nM | IC50 [6]: 1310 nM | IC50 [7]: 390 nM | IC50 [8]: 71 nM | IC50 [9]: > 12500 nM | IC50 [10]: > 12500 nM | IC50 [11]: > 12500 nM | IC50 [12]: 1140 nM | IC50 [13]: > 12500 nM | IC50 [14]: > 12500 nM | IC50 [15]: 1300 nM | IC50 [16]: > 12500 nM | IC50 [17]: > 12500 nM | IC50 [18]: 38 nM | IC50 [1]: 76 nM | IC50 [2]: 38 nM | IC50 [19]: 92 nM | IC50 [20]: 43 nM | IC50 [21]: 76 nM | IC50 [22]: 38 nM | IC50 [23]: 130 nM | CC50 [3]: 6250 nM

O=C1N(CCC(CCOc2ccc(-c3ccc(Cl)cc3)cc2)C(F)(F)F)CCN1c1ccncc1 (stereo not drawn)
IC50 [1]: 2540 nM | IC50 [2]: 740 nM | CC50 [3]: > 12500 nM

N#Cc1ccc2c(c1)CCC(c1ccc(Cl)cc1)O2 (stereo not drawn)
IC50 [24]: 480 nM | IC50 [25]: 450 nM | IC50 [26]: 320 nM

O=C1N(CCC2(CCOc3ccc(-c4ccc(Cl)cc4)cc3)CCCCC2)CCN1c1ccncc1
IC50 [1]: > 25000 nM | IC50 [2]: > 25000 nM | CC50 [3]: > 25000 nM

O=C1N(CCN(CCOc2ccc(-c3ccc(Cl)cc3)cc2)Cc2ccc(Cl)cc2)CCN1c1ccncc1
IC50 [1]: > 25000 nM | IC50 [2]: > 25000 nM | CC50 [3]: > 25000 nM

O=C1N(CCC(CCOc2ccc(-c3ccc(Cl)cc3)cc2)Cc2ccccc2)CCN1c1ccncc1 (stereo not drawn)
IC50 [1]: > 10000 nM | IC50 [2]: > 10000 nM | CC50 [3]: > 10000 nM

CCC(CCOc1ccc(-c2ccc(Cl)cc2)cc1)CCN1CCN(c2ccncc2)C1=O (stereo not drawn)
IC50 [1]: 600 nM | IC50 [2]: 170 nM | CC50 [3]: > 25000 nM

CN(CCOc1ccc(-c2ccc(Cl)cc2)cc1)CCN1CCN(c2ccncc2)C1=O
IC50 [1]: 1180 nM | IC50 [2]: 400 nM | CC50 [3]: 25000 nM

CC(C)(CCCOc1ccc(-c2ccc(Cl)cc2)cc1)CN1CCN(c2ccncc2)C1=O
IC50 [1]: 720 nM | IC50 [2]: 94 nM | CC50 [3]: 20000 nM

CC(C)C(CCOc1ccc(-c2ccc(Cl)cc2)cc1)CCN1CCN(c2ccncc2)C1=O (stereo not drawn)
IC50 [1]: > 25000 nM | IC50 [2]: 2110 nM | CC50 [3]: > 25000 nM

O=C1N(CCOCCOc2ccc(-c3ccc(Cl)cc3)cc2)CCN1c1ccncc1
IC50 [1]: 7300 nM | IC50 [2]: 830 nM | CC50 [3]: 25000 nM

CCn1nnc(-c2ccc(OCCC(C)CCN3CCN(c4ccncc4)C3=O)cc2)n1 (stereo not drawn)
IC50 [4]: 240 nM | IC50 [5]: 2870 nM | IC50 [6]: 280 nM | IC50 [7]: 3230 nM | IC50 [8]: > 25000 nM | IC50 [9]: 35 nM | IC50 [10]: > 25000 nM | IC50 [11]: > 25000 nM | IC50 [27]: 2740 nM | IC50 [12]: 10400 nM | IC50 [13]: > 25000 nM | IC50 [14]: 130 nM | IC50 [15]: 140 nM | IC50 [16]: 1450 nM | IC50 [17]: 850 nM | IC50 [1]: 14 nM | IC50 [2]: 0.9 nM | IC50 [19]: 18 nM | IC50 [20]: 3 nM | IC50 [21]: 14 nM | IC50 [22]: 0.9 nM | IC50 [23]: 15 nM | Selectivity index [28]: >892 | Selectivity index [29]: >13888 | CC50 [3]: > 12500 nM

O=C1N(Cc2ccccc2COc2ccc(-c3ccc(Cl)cc3)cc2)CCN1c1ccncc1
IC50 [1]: > 1250 nM | IC50 [2]: > 1250 nM | CC50 [3]: > 1250 nM

O=C1N(CCN(CCOc2ccc(-c3ccc(Cl)cc3)cc2)Cc2ccccc2)CCN1c1ccncc1
IC50 [1]: > 5000 nM | IC50 [2]: > 5000 nM | CC50 [3]: > 5000 nM
